Experiments:
Coagulation factor XI = Coagulation factor XI (Homo sapiens, UniProt P03951)
Plasma = experiment: Anticoagulant activity in human plasma assessed as concentration required for 50% increase in activated partial thromboplastin time by automated coagulation analyzer; assay type: functional
In short: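 aPTT clotting assay in pooled normal human plasma on an automated coagulation analyzer with commercial reagents. EC1.5x is the inhibitor plasma concentration giving a 50% increase in clotting time over the no-inhibitor control.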

Chain of Coagulation factor XI (P03951 19-387 limits assumed): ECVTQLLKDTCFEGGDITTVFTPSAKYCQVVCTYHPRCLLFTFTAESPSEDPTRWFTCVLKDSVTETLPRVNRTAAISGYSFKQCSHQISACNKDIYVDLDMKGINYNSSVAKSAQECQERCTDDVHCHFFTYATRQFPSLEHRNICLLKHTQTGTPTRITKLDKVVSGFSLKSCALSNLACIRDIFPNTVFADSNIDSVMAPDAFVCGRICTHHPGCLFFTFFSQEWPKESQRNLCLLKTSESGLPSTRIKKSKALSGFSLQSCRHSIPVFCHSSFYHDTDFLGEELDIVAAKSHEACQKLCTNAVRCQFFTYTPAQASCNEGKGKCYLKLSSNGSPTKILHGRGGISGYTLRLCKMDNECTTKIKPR
Chain of Coagulation factor XI (P03951 388-625 limits assumed): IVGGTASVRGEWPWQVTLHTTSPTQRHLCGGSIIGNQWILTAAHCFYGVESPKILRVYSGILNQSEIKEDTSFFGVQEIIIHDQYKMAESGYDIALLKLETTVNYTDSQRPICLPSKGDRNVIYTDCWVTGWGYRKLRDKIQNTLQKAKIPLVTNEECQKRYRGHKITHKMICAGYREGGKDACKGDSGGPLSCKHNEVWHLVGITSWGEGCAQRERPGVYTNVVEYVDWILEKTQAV

SMILES	Ki (Coagulation factor XI) [nM]	EC1.5 (Plasma) [µM]
NC[C@H]1CC[C@H](C(=O)NC(Cc2ccccc2)c2cc(-c3ccc4c(N)noc4c3)ccn2)CC1 (mixture of isomers)	9.2	
NC[C@H]1CC[C@H](C(=O)NC(Cc2ccccc2)c2cc(-c3cccc(C(=O)O)c3)ccn2)CC1 (mixture of isomers)	205	
NC[C@H]1CC[C@H](C(=O)NC(Cc2ccccc2)c2cc(-c3ccc(N)nc3)ccn2)CC1 (mixture of isomers)	24	
NC[C@H]1CC[C@H](C(=O)NC(Cc2ccccc2)c2cc(-c3ccc4c(N)nccc4c3)ccn2)CC1 (mixture of isomers)	144	
NC[C@H]1CC[C@H](C(=O)NC(Cc2ccccc2)c2cc(-c3ccc4c(N)ncnc4c3)ccn2)CC1 (mixture of isomers)	10	2.8
NC[C@H]1CC[C@H](C(=O)NC(Cc2ccccc2)c2cc(-c3ccc(N)c(C(=O)O)c3)ccn2)CC1 (mixture of isomers)	5.3	0.8
COC(=O)Nc1ccc(-c2ccnc(C(Cc3ccccc3)NC(=O)[C@H]3CC[C@H](CN)CC3)c2)cc1 (mixture of isomers)	12	3.7
NC[C@H]1CC[C@H](C(=O)NC(Cc2ccccc2)c2cc(-c3ccc(N)cc3)ccn2)CC1 (mixture of isomers)	56	35

More lines, main results first:

Ki (Coagulation factor XI) [nM]	SMILES	EC1.5 (Plasma) [µM]
87	COc1n[nH]c2ccc(-c3ccnc(C(Cc4ccccc4)NC(=O)[C@H]4CC[C@H](CN)CC4)c3)cc12 (mixture of isomers)	>40
53	NC[C@H]1CC[C@H](C(=O)NC(Cc2ccccc2)c2cc(-c3ccc4[nH]nc(N)c4c3)ccn2)CC1 (mixture of isomers)	26
61	NC[C@H]1CC[C@H](C(=O)NC(Cc2ccccc2)c2cc(-c3ccc4[nH]ncc4c3)ccn2)CC1 (mixture of isomers)	
97	NC[C@H]1CC[C@H](C(=O)NC(Cc2ccccc2)c2cc(-c3ccc4c(O)n[nH]c4c3)ccn2)CC1 (mixture of isomers)	
87	NC[C@H]1CC[C@H](C(=O)NC(Cc2ccccc2)c2cc(-c3ccc4cn[nH]c4c3)ccn2)CC1 (mixture of isomers)	>40
110	Cn1[nH]c2ccc(-c3ccnc(C(Cc4ccccc4)NC(=O)[C@H]4CC[C@H](CN)CC4)c3)cc2c1=O (mixture of isomers)	

Reference: ChEMBL document CHEMBL3779805, “Orally bioavailable pyridine and pyrimidine-based Factor XIa inhibitors: Discovery of the methyl N-phenyl carbamate P2 prime group” (Bioorg Med Chem, 2016)
